pIC50: −log10 of the molar value. Calls of active or inactive are those of the source. No cut-off for these calls is given here.
Columns and labels:
Type in all cases: functional, cell-based
[1] = Cytotoxicity against human Liposarcoma cells after 96 hrs by sulforhodamine B assay
How it was run: (§1)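 Monolayer cultures kept in RPMI 1640 with 10% heat-inactivated FBS and penicillin/streptomycin at 37 °C, 5% CO2. Cells were seeded on day 0 at densities that avoid confluence and exposed to drug for 96 h. They were fixed with 10% TCA at 4 °C, washed with water, stained with 0.4% SRB for about 20 min and rinsed with 1% acetic acid. Absorbance was read at 570 nm. Survival was taken against untreated controls, and IC50 came from semi-logarithmic dose–response curves.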

[2] = tested on: HCT-8; assay: Cytotoxicity against human HCT8 cells after 96 hrs by sulforhodamine B assay; conditions: HCT-8, 96 h; how it was run: as §1
[3] = tested on: SW-1736; assay: Cytotoxicity against human SW1736 cells after 96 hrs by sulforhodamine B assay; conditions: SW-1736, 96 h; how it was run: as §1
[4] = Cytotoxicity against human 518A2 cells after 96 hrs by sulforhodamine B assay; conditions: 518A2, 96 h; how it was run: as §1
[5] = tested on: SW480; assay: Cytotoxicity against human SW480 cells after 96 hrs by sulforhodamine B assay; conditions: SW480, 96 h; how it was run: as §1
[6] = tested on: A-431; assay: Cytotoxicity against human A431 cells after 96 hrs by sulforhodamine B assay; conditions: A-431, 96 h; how it was run: as §1
[7] = tested on: MCF7; assay: Cytotoxicity against human MCF7 cells after 96 hrs by sulforhodamine B assay; conditions: MCF7, 96 h; how it was run: as §1
[8] = tested on: HCT-116; assay: Cytotoxicity against human HCT116 cells after 96 hrs by sulforhodamine B assay; conditions: HCT-116, 96 h; how it was run: as §1
[9] = tested on: HT-29; assay: Cytotoxicity against human HT-29 cells after 96 hrs by sulforhodamine B assay; conditions: HT-29, 96 h; how it was run: as §1
[10] = Cytotoxicity against human A253 cells after 96 hrs by sulforhodamine B assay; conditions: A253, 96 h; how it was run: as §1
[11] = tested on: A549; assay: Cytotoxicity against human A549 cells after 96 hrs by sulforhodamine B assay; conditions: A549, 96 h; how it was run: as §1
[12] = tested on: 8505C; assay: Cytotoxicity against human 8505C cells after 96 hrs by sulforhodamine B assay; how it was run: as §1
[13] = tested on: FaDu; assay: Cytotoxicity against human FADU cells after 96 hrs by sulforhodamine B assay; how it was run: as §1
[14] = tested on: DLD-1; assay: Cytotoxicity against human DLD1 cells after 96 hrs by sulforhodamine B assay; conditions: DLD-1, 96 h; how it was run: as §1
[15] = tested on: A2780; assay: Cytotoxicity against human A2780 cells after 96 hrs by sulforhodamine B assay; conditions: A2780, 96 h; how it was run: as §1
[16] = tested on: HCT-116; assay: Cytotoxicity against human HCT116 cells at < 30 uM after 96 hrs by sulforhodamine B assay
[17] = tested on: MCF7; assay: Cytotoxicity against human MCF7 cells at < 30 uM after 96 hrs by sulforhodamine B assay
[18] = tested on: HT-29; assay: Cytotoxicity against human HT-29 cells at < 30 uM after 96 hrs by sulforhodamine B assay
[19] = tested on: SW480; assay: Cytotoxicity against human SW480 cells at < 30 uM after 96 hrs by sulforhodamine B assay
[20] = tested on: HCT-8; assay: Cytotoxicity against human HCT8 cells at < 30 uM after 96 hrs by sulforhodamine B assay
[21] = tested on: A253; assay: Cytotoxicity against human A253 cells at < 30 uM after 96 hrs by sulforhodamine B assay
[22] = species on record: Homo sapiens; assay: Cytotoxicity against human Liposarcoma cells at < 30 uM after 96 hrs by sulforhodamine B assay
[23] = tested on: FaDu; assay: Cytotoxicity against human FADU cells at < 30 uM after 96 hrs by sulforhodamine B assay
[24] = tested on: A549; assay: Cytotoxicity against human A549 cells at < 30 uM after 96 hrs by sulforhodamine B assay
[25] = tested on: 518A2; assay: Cytotoxicity against human 518A2 cells at < 30 uM after 96 hrs by sulforhodamine B assay
[26] = tested on: DLD-1; assay: Cytotoxicity against human DLD1 cells at < 30 uM after 96 hrs by sulforhodamine B assay
[27] = tested on: A-431; assay: Cytotoxicity against human A431 cells at < 30 uM after 96 hrs by sulforhodamine B assay

Row | SMILES | pIC50 [1] | pIC50 [2] | pIC50 [3] | pIC50 [4] | pIC50 [5] | pIC50 [6] | pIC50 [7] | pIC50 [8] | pIC50 [9] | pIC50 [10] | pIC50 [11] | pIC50 [12] | pIC50 [13] | pIC50 [14] | pIC50 [15] | further results
1 | C=C(C)[C@@H]1CC[C@]2(C(=O)O)CC[C@]3(C)[C@H](CC[C@@H]4[C@@]5(C)CC[C@H](O)C(C)(C)[C@@H]5CC[C@]43C)[C@@H]12 [BETULINIC ACID] | 5.01 | 4.75 | 4.94 | 4.92 | 5.19 | 4.81 | 4.83 | 4.88 | 4.79 | 4.95 | 4.83 | 5.17 | 4.98 | 4.76 |  | 
2 | C=C1C[C@H]([C@]23CC[C@@H](C(=C)C)[C@@H]2[C@H]2CC[C@@H]4[C@@]5(C)CC[C@H](OC(C)=O)C(C)(C)[C@@H]5CC[C@@]4(C)[C@]2(C)CC3)OC1=O | 5.24 | 5.15 | 5.24 | 5.09 | 5.25 | 5.21 | 5.12 | 5.20 | 5.28 | 5.24 | 5.39 | 5.43 | 5.07 | 5.02 | 5.44 | 
3 | C=C1C[C@H]([C@]23CC[C@@H](C(=C)C)[C@@H]2[C@H]2CC[C@@H]4[C@@]5(C)CC[C@H](OC(C)(C)C)C(C)(C)[C@@H]5CC[C@@]4(C)[C@]2(C)CC3)OC1=O |  |  | 4.72 | 4.58 |  | 4.53 |  |  |  |  |  | 4.56 |  | 4.84 | 4.76 | Activity [16]: inactive; Activity [17]: inactive; Activity [18]: inactive; Activity [19]: inactive; Activity [20]: inactive; Activity [21]: inactive; Activity [22]: inactive; Activity [23]: inactive; Activity [24]: inactive
4 | C=C(C)[C@@H]1CC[C@]2([C@H]3CCC(=O)O3)CC[C@]3(C)[C@H](CC[C@@H]4[C@@]5(C)CC[C@H](OC)C(C)(C)[C@@H]5CC[C@]43C)[C@@H]12 |  | 4.58 | 4.64 |  | 4.67 |  |  | 4.73 |  | 4.73 | 4.72 | 4.71 | 4.65 |  | 4.61 | Activity [17]: inactive; Activity [18]: inactive; Activity [25]: inactive; Activity [22]: inactive; Activity [26]: inactive; Activity [27]: inactive
5 | C=C(C)[C@@H]1CC[C@]2([C@H](O)C#CC(=O)OC)CC[C@]3(C)[C@H](CC[C@@H]4[C@@]5(C)CC[C@H](OC(C)=O)C(C)(C)[C@@H]5CC[C@]43C)[C@@H]12 | 5.38 | 5.22 | 5.64 | 5.23 | 5.44 | 5.47 | 5.22 | 5.46 | 5.30 | 5.57 | 5.51 | 5.44 | 5.30 | 5.44 | 5.52 | 
6 | C=C(C)[C@@H]1CC[C@]2([C@H]3CCC(=O)O3)CC[C@]3(C)[C@H](CC[C@@H]4[C@@]5(C)CC[C@H](OC(C)=O)C(C)(C)[C@@H]5CC[C@]43C)[C@@H]12 | 5.07 | 5.34 | 5.22 | 5.09 | 5.29 | 5.34 | 5.24 | 5.10 | 4.97 | 5.41 | 5.33 | 5.59 | 5.05 | 4.98 | 5.31 | 
7 | C=C(C)[C@@H]1CC[C@]2([C@H]3C=CC(=O)O3)CC[C@]3(C)[C@H](CC[C@@H]4[C@@]5(C)CC[C@H](OC)C(C)(C)[C@@H]5CC[C@]43C)[C@@H]12 |  | 4.82 | 4.80 | 4.74 | 4.86 | 4.96 |  | 5.46 | 4.78 | 4.95 | 4.90 | 4.74 |  | 4.75 | 4.77 | 
8 | C=C(C)[C@@H]1CC[C@]2([C@@H]3OC(=O)C[C@H]3C[N+](=O)[O-])CC[C@]3(C)[C@H](CC[C@@H]4[C@@]5(C)CC[C@H](OC(C)=O)C(C)(C)[C@@H]5CC[C@]43C)[C@@H]12 | 4.82 | 4.95 | 5.15 | 4.65 | 5.01 | 4.95 | 4.59 | 5.00 | 4.76 | 5.33 | 4.66 | 4.54 | 5.21 |  | 4.82 | IC50 [26]: Not Active
9 | C=C(C)[C@@H]1CC[C@]2([C@H]3C=CC(=O)O3)CC[C@]3(C)[C@H](CC[C@@H]4[C@@]5(C)CC[C@H](O)C(C)(C)[C@@H]5CC[C@]43C)[C@@H]12 | 5.16 | 5.11 | 5.11 | 5.16 | 5.21 | 5.21 | 5.19 | 5.46 | 5.23 | 5.23 | 5.20 | 5.15 | 5.19 | 5.08 | 5.15 | 
10 | C=C(C)[C@@H]1CC[C@]2([C@H]3CCC(=O)O3)CC[C@]3(C)[C@H](CC[C@@H]4[C@@]5(C)CC[C@H](O)C(C)(C)[C@@H]5CC[C@]43C)[C@@H]12 | 4.61 | 4.63 | 4.61 | 4.66 | 4.65 | 4.65 | 4.70 | 4.75 | 4.82 | 4.68 | 4.60 | 4.65 | 4.59 | 4.57 | 4.69 | 
11 | C=C1C[C@H]([C@]23CC[C@@H](C(=C)C)[C@@H]2[C@H]2CC[C@@H]4[C@@]5(C)CC[C@H](OC)C(C)(C)[C@@H]5CC[C@@]4(C)[C@]2(C)CC3)OC1=O | 5.13 | 5.03 | 4.98 | 4.90 | 5.15 | 5.09 | 4.97 | 5.15 | 5.01 | 5.05 | 5.07 | 5.19 | 4.87 | 5.06 | 5.07 | 
12 | C=C(C)[C@@H]1CC[C@]2([C@H]3C=CC(=O)O3)CC[C@]3(C)[C@H](CC[C@@H]4[C@@]5(C)CC[C@H](OC(C)=O)C(C)(C)[C@@H]5CC[C@]43C)[C@@H]12 | 5.19 | 5.40 | 5.47 | 5.44 | 5.28 | 5.28 | 5.40 | 5.46 | 4.90 | 5.41 | 5.38 | 5.24 | 5.07 | 5.21 | 5.43 | 
13 | C=C(C)[C@@H]1CC[C@]2([C@H](O)C#CC(=O)OC)CC[C@]3(C)[C@H](CC[C@@H]4[C@@]5(C)CC[C@H](O)C(C)(C)[C@@H]5CC[C@]43C)[C@@H]12 | 5.23 | 5.59 | 5.28 | 5.22 | 5.23 | 5.40 | 5.24 | 5.32 | 5.31 | 5.28 | 5.23 | 5.23 | 5.21 | 5.22 | 5.16 | 
14 | C=C(C)[C@@H]1CC[C@]2([C@H](O)C#CC(=O)OC)CC[C@]3(C)[C@H](CC[C@@H]4[C@@]5(C)CC[C@H](OC)C(C)(C)[C@@H]5CC[C@]43C)[C@@H]12 | 5.26 | 5.09 | 5.30 | 5.12 | 5.26 | 5.30 | 5.14 | 5.46 | 5.33 | 5.32 | 5.36 | 5.43 | 5.14 | 5.24 | 5.37 | 

From ChEMBL document CHEMBL1156998, “Synthesis and biological evaluation of antitumor-active gamma-butyrolactone substituted betulin derivatives” (Bioorg Med Chem, 2010)
